The text below walks through data of ChEMBL document CHEMBL4152390, “Discovery of the First-in-Class Dual Histone Deacetylase-Proteasome Inhibitor” (J Med Chem, 2018).

Activity calls are given as the source filed them. No cut-off for these calls is given here. Where a SMILES comes first, the peptide text is derived from it. The star is where a group is joined. Cbz = O=C(OCc1ccccc1)* Bounds are passed on as bounds.

Experiment [1] deals with T1, Proteasome Macropain subunit MB1 (Homo sapiens, UniProt P28074).
T1 sequence (P28074 whole entry): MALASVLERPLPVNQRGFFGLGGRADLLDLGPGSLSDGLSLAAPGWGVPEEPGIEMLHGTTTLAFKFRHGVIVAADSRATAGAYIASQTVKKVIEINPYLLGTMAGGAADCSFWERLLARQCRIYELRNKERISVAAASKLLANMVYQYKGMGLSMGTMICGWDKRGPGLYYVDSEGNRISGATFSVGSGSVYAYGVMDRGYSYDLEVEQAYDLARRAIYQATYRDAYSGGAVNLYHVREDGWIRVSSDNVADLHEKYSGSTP
Put plainly: Inhibition of chymotrypsin-like activity of 20S proteasome in human HL60 cells using Suc-LLVY aminoluciferin as substrate after 2 hrs by proteasome-Glo assay. Format: cell-based.

For experiment [2], the target named is T1, Proteasome Macropain subunit MB1. In words: Inhibition of chymotrypsin-like activity of 20S proteasome in human SEM cells using Suc-LLVY aminoluciferin as substrate after 2 hrs by proteasome-Glo assay. Format: cell-based.
Experiment [3] shares this target. Put plainly: Inhibition of chymotrypsin-like activity of 20S proteasome in imatinib-resistant human SUP-B15 cells using Suc-LLVY aminoluciferin as substrate after 2 hrs by proteasome-Glo assay. Type of experiment: cell-based.
Experiment [4] concerns SEM cells. Put plainly: Inhibition of proteasome in human SEM cells assessed as increase in aggresome accumulation at 3 uM after 18 hrs by FACS analysis. Format: cell-based. In a few lines: (§1)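 Cells treated 18 h, then stained with a proteostat aggresome dye plus DNA stain. Imaged by fluorescence microscopy (63X objective) or analysed by FACS, with aggresome propensity factor from relative mean fluorescence intensity.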

For experiment [5], the system named is SEM cells. Put plainly: Inhibition of proteasome in human SEM cells assessed as increase in aggresome accumulation at 3 uM after 18 hrs by fluorescence microscopic method. Type of experiment: cell-based. In a few lines: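 SEM cells exposed for 18 h, then labeled with a proteostat aggresome detection kit with DNA counterstain per kit guidelines; aggresomes imaged by fluorescence microscopy with a 63X objective.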

For experiment [6], the system named is SEM cells. Put plainly: Inhibition of proteasome in human SEM cells assessed as increase in aggresome accumulation at 10 nM after 18 hrs by fluorescence microscopic method. Type of experiment: cell-based. In a few lines: as §1
For experiment [7], the system named is SEM cells. Put plainly: Inhibition of proteasome in human SEM cells assessed as increase in cleaved PARP expression at 1 to 100 nM after 24 hrs by immunoblot assay. Format: cell-based. A digest of the protocol:
(§2)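 Cells treated with compounds for 24 h; lysates immunoblotted for PARP alongside acetyl-α-tubulin, acetyl-histone H3 and GAPDH.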
For orientation: In western blotting, separated proteins are transferred to a membrane and probed.

Another experiment has as its system PBMC. Put plainly: cells. Type of experiment: ADME, cell-based. Conditions: Homo sapiens, 72 h.
In experiment [8] the test system is SEM cells. In words: Inhibition of proteasome in human SEM cells assessed as increase in aggresome accumulation at 10 nM after 18 hrs by FACS analysis. Type of experiment: cell-based. A digest of the protocol:
as §1
On the technique in general: In flow cytometry, cells or beads pass a laser one at a time.

The species entered for another experiment is Homo sapiens. In words: Inhibition of proteasome in human HL60 cells assessed as increase in cleaved PARP expression at 1 to 100 nM after 24 hrs by immunoblot assay. Type of experiment: cell-based. A digest of the protocol: (§3)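 Cells exposed for 24 h at indicated concentrations; lysates immunoblotted for acetyl-α-tubulin, acetyl-histone H3, PARP, with GAPDH as loading control.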

The subject of experiment [9] is SUP-B15. In words: Inhibition of proteasome in imatinib-resistant human SUP-B15 cells assessed as increase in cleaved PARP expression at 1 to 100 nM after 24 hrs by immunoblot assay. Format: cell-based. A digest of the protocol: as §2
The target in experiment [10] is T2, Protein deacetylase HDAC6 (Homo sapiens) (UniProt Q9UBN7).
T2 sequence (whole entry): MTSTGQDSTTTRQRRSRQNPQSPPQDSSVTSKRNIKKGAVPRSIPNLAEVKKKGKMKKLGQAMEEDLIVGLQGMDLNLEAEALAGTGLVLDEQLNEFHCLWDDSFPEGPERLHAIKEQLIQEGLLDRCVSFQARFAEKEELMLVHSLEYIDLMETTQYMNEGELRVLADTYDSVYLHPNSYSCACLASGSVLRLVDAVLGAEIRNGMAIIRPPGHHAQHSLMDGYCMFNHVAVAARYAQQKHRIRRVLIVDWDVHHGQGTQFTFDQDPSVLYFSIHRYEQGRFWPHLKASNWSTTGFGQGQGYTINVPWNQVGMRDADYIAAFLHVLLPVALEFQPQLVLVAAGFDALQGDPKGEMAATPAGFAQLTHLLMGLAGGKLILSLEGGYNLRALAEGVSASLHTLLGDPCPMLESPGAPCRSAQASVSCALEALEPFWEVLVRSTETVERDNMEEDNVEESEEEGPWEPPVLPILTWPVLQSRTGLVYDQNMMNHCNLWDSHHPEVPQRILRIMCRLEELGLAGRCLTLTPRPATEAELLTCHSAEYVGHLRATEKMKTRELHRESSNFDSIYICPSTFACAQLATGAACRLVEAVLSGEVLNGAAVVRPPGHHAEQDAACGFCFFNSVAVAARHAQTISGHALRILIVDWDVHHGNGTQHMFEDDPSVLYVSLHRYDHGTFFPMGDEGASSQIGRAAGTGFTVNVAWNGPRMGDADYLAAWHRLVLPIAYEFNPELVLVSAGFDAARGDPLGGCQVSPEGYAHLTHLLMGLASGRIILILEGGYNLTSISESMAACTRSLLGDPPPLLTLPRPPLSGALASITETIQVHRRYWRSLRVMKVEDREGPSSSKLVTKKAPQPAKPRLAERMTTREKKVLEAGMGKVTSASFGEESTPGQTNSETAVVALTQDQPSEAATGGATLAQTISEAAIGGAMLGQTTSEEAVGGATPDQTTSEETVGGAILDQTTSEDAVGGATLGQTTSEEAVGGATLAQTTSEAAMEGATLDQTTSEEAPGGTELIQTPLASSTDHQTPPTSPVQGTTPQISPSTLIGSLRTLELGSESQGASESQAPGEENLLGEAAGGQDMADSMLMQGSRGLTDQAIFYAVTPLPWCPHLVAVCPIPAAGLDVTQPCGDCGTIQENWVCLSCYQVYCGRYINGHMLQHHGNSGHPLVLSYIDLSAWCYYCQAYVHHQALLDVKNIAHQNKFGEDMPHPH
In words: Inhibition of HDAC6 in human SEM cells assessed as increase in acetyl-alpha tubulin expression at 0.1 to 10 uM after 24 hrs by immunoblot assay. Format: cell-based. In a few lines:
as §3

Experiment [11] can be described thus: Cytotoxicity against human BCP-ALL cells derived from patient 2 after 72 hrs by CellTiter-Glo luminescent cell viability assay. Type of experiment: functional, cell-based. In a few lines:
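Compounds dispensed digitally at increasing concentrations, 50 nM–25 μM; viability read by CellTiter-Glo luminescence after 72 h. Raw data normalized to controls, IC50 from sigmoid dose curve by non-linear regression. Patient samples: primary cells from newly diagnosed or relapsed patients, cultured in stem cell expansion or mononuclear cell medium.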
On the technique in general: Cellular ATP, detected with luciferase, serves as a proxy for viable cell number.

In experiment [12] the target is T2, Protein deacetylase HDAC6 (Homo sapiens). Conditions: SUP-B15, 0.1 to 10 uM.
Experiment [13] has the same target. Put plainly: Inhibition of HDAC6 in human HL60 cells assessed as increase in acetyl-alpha tubulin expression at 0.1 to 10 uM after 24 hrs by immunoblot assay. Type of experiment: cell-based. In a few lines:
as §3

The nature of experiment [14]: Cytotoxicity against human RPMI18226 cells after 72 hrs by CellTiter-Glo luminescent cell viability assay. Type of experiment: functional, cell-based. Conditions: RPMI18226, 72 h.
Experiment [15] has as its target T2, Protein deacetylase HDAC6 (Homo sapiens). To be noted: SEM, 0.1 to 10 uM.
The target is the same in experiment [16]. In words: Inhibition of HDAC6 in human HL60 cells assessed as increase in acetyl-histone H3 expression at 0.1 to 10 uM after 24 hrs by immunoblot assay. Type of experiment: cell-based. A digest of the protocol:
as §3

Experiment [17] shares this target. Conditions: 0.1 to 10 uM.
Experiment [18] shares this target. Conditions: SEM, 1.6 uM.
Experiment [19] has the same target. In words: Inhibition of HDAC6 in human SEM cells assessed as increase in acetyl-histone H3 expression at 0.1 to 10 uM after 24 hrs by immunoblot assay. Type of experiment: cell-based. In a few lines:
as §3

The subject of experiment [20] is SEM cells. In words: Cytotoxicity against human SEM cells after 72 hrs by CellTiter-Glo luminescent cell viability assay. Format: functional, cell-based. In a few lines:
(§4)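 Inhibitors dispensed in increasing concentrations (50 nM–25 μM) and cells exposed 72 h. Viability read by ATP-dependent luminescence (CellTiter-Glo). Raw data normalized to controls. IC50 obtained by sigmoid dose–response fit with non-linear regression.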

The test system of experiment [21] is KCL-22. In words: Cytotoxicity against human KCL22 cells after 72 hrs by CellTiter-Glo luminescent cell viability assay. Type of experiment: functional, cell-based. Conditions: KCL-22, 72 h. A digest of the protocol: as §4
Experiment [22] is described as follows: Cytotoxicity against human BCP-ALL cells derived from patient 1 after 72 hrs by CellTiter-Glo luminescent cell viability assay. Format: functional, cell-based.
Experiment [23] deals with SUP-B15. Put plainly: Cytotoxicity against imatinib-resistant human SUP-B15 cells after 72 hrs by CellTiter-Glo luminescent cell viability assay. Format: functional, cell-based. To be noted: SUP-B15, 72 h.
Experiment [24] has as its target T2, Protein deacetylase HDAC6 (Homo sapiens). In words: Inhibition of HDAC6 in imatinib-resistant human SUP-B15 cells assessed as increase in acetyl-alpha tubulin expression at 0.1 to 10 uM after 24 hrs by immunoblot assay. Type of experiment: cell-based. In a few lines: as §3
In a further experiment the test system is HL-60. In words: Cytotoxicity against human HL60 cells after 72 hrs by CellTiter-Glo luminescent cell viability assay. Type of experiment: functional, cell-based. To be noted: HL-60, 72 h.
Experiment [25] in a line: Cytotoxicity against human BCP-ALL cells derived from patient 3 after 72 hrs by CellTiter-Glo luminescent cell viability assay. Format: functional, cell-based.
Experiment [26] has as its target T2, Protein deacetylase HDAC6 (Homo sapiens). Put plainly: Inhibition of HDAC6 in imatinib-resistant human SUP-B15 cells assessed as increase in acetyl-histone H3 expression at 0.1 to 10 uM after 24 hrs by immunoblot assay. Type of experiment: cell-based. In a few lines: as §3
Experiment [27] concerns KCL-22. Put plainly: Cytotoxicity against imatinib-resistant human KCL22 cells after 72 hrs by CellTiter-Glo luminescent cell viability assay. Type of experiment: functional, cell-based. Conditions: KCL-22, 72 h. In a few lines: as §4
The nature of experiment [28]: Cytotoxicity against human BCP-ALL cells derived from patient 4 after 72 hrs by CellTiter-Glo luminescent cell viability assay. Format: functional, cell-based.
Experiment [29] concerns SEM cells. Put plainly: Antiproliferative activity against human SEM cells at IC50 to 2 times IC50 after 24 to 72 hrs by trypan exclusion method. Type of experiment: functional, cell-based.

The IC50 is the concentration needed to halve the response being measured. The low end stands for greater potency, the high end for weaker potency. Take `O=C(CCCCCCC(=O)Nc1ccccc1)NO` [VORINOSTAT]: the concentration for half-maximal inhibition (IC50) in experiment [1], in [2] and in experiment [3] was above 25 µM each time.

As to `CC(C)C[C@@H](C=O)NC(=O)[C@H](CC(C)C)NC(=O)[C@H](CC(C)C)NC(=O)OCc1ccccc1` (Cbz-Leu-Leu-Leu-aldehyde), the inhibition entry with SEM cells [4] and with SEM cells [5] was “Active” each time.

Turning to `CC(C)C[C@H](NC(=O)[C@H](Cc1ccccc1)NC(=O)c1cnccn1)B(O)O` [BORTEZOMIB], the inhibition result in the experiment with SEM cells [6], in the experiment with SEM cells [7], in the experiment with SEM cells [8], in the experiment listed under Homo sapiens and in the experiment with SUP-B15 [9] was “Active” each time. This compound also yielded an IC50 with PBMC below 0.035 µM.

With `O=C(CCCCCCNC(=O)c1cnc(N(c2ccccc2)c2ccccc2)nc1)NO` [RICOLINOSTAT], the inhibition entry in experiment [10], in experiment [12], in experiment [13], in experiment [15], in [16] and in [17] was “Active” in each case. Moreover, the inhibition entry in experiment [18], in [19], in [24] and in experiment [26] was “Active” each time. For the same compound, the IC50 in [11] is 0.58 µM; in experiment [14] it was 1.97 µM; in [1] it was above 25 µM; with SEM cells [20] it was 1.61 µM; in experiment [2], above 25 µM; with KCL-22 [21] it was 3.75 µM. The 50% inhibitory concentration (IC50) in experiment [22] is 0.29 µM; in experiment [3] it was above 25 µM; in the experiment on SUP-B15 [23], 3.54 µM; with HL-60, 2.36 µM; in experiment [25] it was 4.45 µM; with KCL-22 [27] it was 3.38 µM. For the same compound, the half-maximal inhibitory concentration (IC50) with PBMC was below 3.6 µM; in [28], 0.54 µM. Also, in the experiment on SEM cells [29], the result was Active.
